# Calls of active or inactive are those of the source. The calls are words filed in the database; no cut-off is given here. Where a SMILES comes first, the peptide text is derived from it. [ ]: non-standard residue; d: D form. The star is where a group is joined. Propanoyl(3-(3-pyridyl)) = O=C(CCc1cccnc1)*; 2Nal = N[C@@H](Cc1ccc2ccccc2c1)C(=O)O; Propanoyl(3-cHex) = O=C(CCC1CCCCC1)*; Hydrocinnamoyl = O=C(CCc1ccccc1)*; hArg = N=C(N)NCCCC[C@H](N)C(=O)O; hPhe = N[C@@H](CCc1ccccc1)C(=O)O; Tic = O=C(O)[C@@H]1Cc2ccccc2CN1; Pip = O=C(O)[C@@H]1CCCCN1; Dab = NCC[C@H](N)C(=O)O; Dap = NC[C@H](N)C(=O)O
# Tests used:
# Homo sapiens [1] = species: Homo sapiens; assay: Selectivity ratio of PC50 for human NMUR2 to PC50 for human NMUR1
# Summary of the method: (§1)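 Ratio of PC50 values from the CHO stable-line calcium assays. NMUR1 selectivity is PC50(NMUR2)/PC50(NMUR1); NMUR2 selectivity is PC50(NMUR1)/PC50(NMUR2).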
# Neuromedin-U receptor 2 [2] = target: T1, Neuromedin-U receptor 2 (Homo sapiens, UniProt Q9GZQ4); assay: Agonist activity at human NMUR2 expressed in CHO cells assessed as concentration required to induce 50% response by calcium mobilization assay relative to NMU; type: functional, cell-based
# T1 sequence (Q9GZQ4 whole entry): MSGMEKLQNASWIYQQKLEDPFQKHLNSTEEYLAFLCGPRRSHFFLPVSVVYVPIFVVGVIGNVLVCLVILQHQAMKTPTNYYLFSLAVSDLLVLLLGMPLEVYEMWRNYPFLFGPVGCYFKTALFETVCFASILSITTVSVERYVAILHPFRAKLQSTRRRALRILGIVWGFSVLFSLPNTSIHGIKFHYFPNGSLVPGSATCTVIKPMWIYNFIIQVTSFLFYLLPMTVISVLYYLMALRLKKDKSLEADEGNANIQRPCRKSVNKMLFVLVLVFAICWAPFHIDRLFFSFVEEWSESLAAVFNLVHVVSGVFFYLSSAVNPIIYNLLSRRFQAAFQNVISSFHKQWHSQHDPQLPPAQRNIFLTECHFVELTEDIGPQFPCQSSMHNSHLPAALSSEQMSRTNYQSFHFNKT
# Summary of the method: (§2)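 CHO cells stably expressing human NMUR1 (CHO/NMUR1-9) or NMUR2 (CHO/NMUR2-8), selected with G418, seeded 2.0 × 10^4 cells/well. Cells loaded 40 min with 4 μM Fluo-4-AM in HBSS/10 mM HEPES/2.5 mM probenecid pH 7.4. Peptides from 20 mM DMSO stocks applied at 10−12 to 10−6 M final, triplicate, FLIPR read-out. PC50 is the concentration giving 50% of the response to hNMU at 1000 nM.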
# Homo sapiens [3] = species: Homo sapiens; assay: Selectivity ratio of PC50 for human NMUR1 to PC50 for human NMUR2; summary of the method: as §1
# Neuromedin-U receptor 1 [4] = target: T2, Neuromedin-U receptor 1 (Homo sapiens, UniProt Q9HB89); assay: Agonist activity at human NMUR1 expressed in CHO cells by calcium mobilization assay; type: functional, cell-based
# T2 sequence (Q9HB89 whole entry): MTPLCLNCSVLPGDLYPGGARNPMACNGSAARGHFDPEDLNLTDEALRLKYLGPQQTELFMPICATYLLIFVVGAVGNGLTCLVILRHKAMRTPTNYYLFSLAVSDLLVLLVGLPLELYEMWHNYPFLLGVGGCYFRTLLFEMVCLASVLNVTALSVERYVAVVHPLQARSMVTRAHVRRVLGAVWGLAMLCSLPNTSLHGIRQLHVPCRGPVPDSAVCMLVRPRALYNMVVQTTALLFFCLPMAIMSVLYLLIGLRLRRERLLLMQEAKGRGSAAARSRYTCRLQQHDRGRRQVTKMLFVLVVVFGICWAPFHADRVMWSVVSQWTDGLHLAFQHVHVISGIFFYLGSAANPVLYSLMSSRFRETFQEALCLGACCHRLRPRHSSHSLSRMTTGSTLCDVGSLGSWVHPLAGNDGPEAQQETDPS
# Neuromedin-U receptor 2 [5] = target: T1, Neuromedin-U receptor 2; assay: Agonist activity at human NMUR2 expressed in CHO cells by calcium mobilization assay; type: functional, cell-based
# Summary of the method: (§3)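 Calcium mobilization in CHO cells stably expressing human NMUR1 or NMUR2, Fluo-4-AM loaded, read on a fluorometric imaging plate reader. Peptides tested at 10−12 to 10−6 M final in triplicate. EC50 derived from the curves. Intrinsic activity is the maximal response as % of the endogenous agonist hNMU.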
# [6] = target: T3, Neuromedin-U receptor 1 (Homo sapiens) (UniProt Q9HB89); assay: Agonist activity at human NMUR1 expressed in CHO cells assessed as concentration required to induce 50% response by calcium mobilization assay relative to NMU; type: functional, cell-based; summary of the method: as §2
# T3 sequence (whole entry): T2 sequence (Q9HB89 whole entry)
# Neuromedin-U receptor 2 [7] = target: T1, Neuromedin-U receptor 2; assay: Agonist activity at human NMUR2 expressed in HEK293 cells at 1 to 100 nM by calcium mobilization assay relative to NMU; type: functional, cell-based
# Summary of the method: (§4)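 HEK293 cells transiently transfected with human NMUR1 or NMUR2 plasmid (FuGENE6), reseeded 18 h post-transfection at 4.0 × 10^4 cells/well on poly-D-lysine. After 18 h, loaded 40 min with 4 μM Fluo-4-AM in HBSS/HEPES/probenecid buffer pH 7.4 with 1% FCS, then washed. Peptides in buffer with 0.05% BSA and 0.001% Triton X-100. Maximal FLIPR signal expressed as % of hNMU at 1000 nM.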
# [8] = target: T3, Neuromedin-U receptor 1 (Homo sapiens); assay: Agonist activity at human NMUR1 expressed in HEK293 cells at 1 to 100 nM by calcium mobilization assay relative to NMU; type: functional, cell-based; summary of the method: as §4
# Neuromedin-U receptor 2 [9] = target: Neuromedin-U receptor 2 (Mus musculus, UniProt Q8BZ39); assay: Agonist activity at mouse NMUR2 expressed in HEK293 cells by calcium mobilization assay; type: functional, cell-based
# Chain of Neuromedin-U receptor 2 (Mus musculus, UniProt Q8BZ39) (Q8BZ39 whole entry): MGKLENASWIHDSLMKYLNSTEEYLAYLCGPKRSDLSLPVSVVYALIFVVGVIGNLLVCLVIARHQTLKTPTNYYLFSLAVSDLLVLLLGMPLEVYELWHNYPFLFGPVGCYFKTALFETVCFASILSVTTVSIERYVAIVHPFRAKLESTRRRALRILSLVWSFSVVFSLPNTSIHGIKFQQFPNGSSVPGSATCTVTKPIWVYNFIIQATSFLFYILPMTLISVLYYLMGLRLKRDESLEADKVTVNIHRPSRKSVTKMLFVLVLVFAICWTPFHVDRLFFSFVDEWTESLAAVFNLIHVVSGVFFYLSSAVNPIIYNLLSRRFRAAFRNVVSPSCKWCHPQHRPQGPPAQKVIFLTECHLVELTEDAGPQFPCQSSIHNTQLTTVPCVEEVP
# Neuromedin-U receptor 1 [10] = target: T4, Neuromedin-U receptor 1 (Mus musculus, UniProt O55040); assay: Agonist activity at mouse NMUR1 expressed in HEK293 cells by calcium mobilization assay; type: functional, cell-based
# T4 sequence (O55040 whole entry): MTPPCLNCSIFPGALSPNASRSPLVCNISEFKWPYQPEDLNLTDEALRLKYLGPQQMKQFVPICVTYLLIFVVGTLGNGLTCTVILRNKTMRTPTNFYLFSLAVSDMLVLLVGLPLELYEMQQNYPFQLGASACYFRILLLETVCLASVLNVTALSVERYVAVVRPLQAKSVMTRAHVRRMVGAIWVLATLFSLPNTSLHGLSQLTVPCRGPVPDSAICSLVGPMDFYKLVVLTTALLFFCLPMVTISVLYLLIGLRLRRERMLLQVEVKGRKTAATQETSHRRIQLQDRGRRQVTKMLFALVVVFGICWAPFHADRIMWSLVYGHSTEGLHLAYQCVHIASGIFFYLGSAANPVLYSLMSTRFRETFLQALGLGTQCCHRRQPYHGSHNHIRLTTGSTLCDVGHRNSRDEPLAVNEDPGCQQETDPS
# [11] = target: T3, Neuromedin-U receptor 1 (Homo sapiens); assay: Agonist activity at human NMUR1 expressed in CHO cells at 10^-12 to 10^-6 M by calcium mobilization assay relative to NMU; type: functional, cell-based; summary of the method: as §2
# Neuromedin-U receptor 2 [12] = target: T1, Neuromedin-U receptor 2; assay: Partial agonist activity at human NMUR2 expressed in CHO cells by calcium mobilization assay; type: functional, cell-based; summary of the method: as §3
# Neuromedin-U receptor 1 [13] = target: T2, Neuromedin-U receptor 1; assay: Partial agonist activity at human NMUR1 expressed in CHO cells by calcium mobilization assay; type: functional, cell-based; summary of the method: as §3
# Neuromedin-U receptor 2 [14] = target: T1, Neuromedin-U receptor 2; assay: Agonist activity at human NMUR2 expressed in CHO cells at 10^-12 to 10^-6 M by calcium mobilization assay relative to NMU; type: functional, cell-based; summary of the method: as §2
# Neuromedin-U receptor 2 [15] = target: T1, Neuromedin-U receptor 2; assay: Agonist activity at human NMUR2 expressed in HEK293 cells at 1 nM by calcium mobilization assay relative to NMU; type: functional, cell-based; summary of the method: as §4
# Neuromedin-U receptor 2 [16] = target: T1, Neuromedin-U receptor 2; assay: Agonist activity at human NMUR2 expressed in HEK293 cells at 10 nM by calcium mobilization assay relative to NMU; type: functional, cell-based; summary of the method: as §4
# [17] = target: T3, Neuromedin-U receptor 1 (Homo sapiens); assay: Agonist activity at human NMUR1 expressed in HEK293 cells at 10 nM by calcium mobilization assay relative to NMU; type: functional, cell-based; summary of the method: as §4
# [18] = target: T3, Neuromedin-U receptor 1 (Homo sapiens); assay: Agonist activity at human NMUR1 expressed in HEK293 cells at 1 nM by calcium mobilization assay relative to NMU; type: functional, cell-based; summary of the method: as §4
compound,measurement,setting,value
H-FRVDEEFQSPFASQSRGYFLFRPRN-NH2,Selectivity ratio,Homo sapiens [1],5.8
same,Activity,Neuromedin-U receptor 2 [2],2.5 nM
same,Selectivity ratio,Homo sapiens [3],0.17
same,EC50,Neuromedin-U receptor 1 [4],0.43 nM
same,EC50,Neuromedin-U receptor 2 [5],2.5 nM
same,Activity,[6],0.43 nM
CC(C)C[C@H](NC(=O)[C@@H]1Cc2ccccc2CN1)C(=O)N[C@@H](Cc1ccccc1)C(=O)N[C@@H](CCCNC(=N)N)C(=O)N1CCC[C@H]1C(=O)N[C@@H](CCCNC(=N)N)C(=O)N[C@@H](CC(N)=O)C(N)=O (H-[Tic]LFRPRN-NH2),Activity,Neuromedin-U receptor 2 [7],Active
same,Activity,[8],Active
CC(C)C[C@H](NC(=O)CCc1ccccc1)C(=O)N[C@@H](Cc1ccccc1)C(=O)N[C@@H](CCCNC(=N)N)C(=O)N1CCC[C@H]1C(=O)N[C@@H](CCCNC(=N)N)C(=O)N[C@@H](CCN)C(N)=O (Hydrocinnamoyl-LFRPR[Dab]-NH2),Activity,Neuromedin-U receptor 2 [7],inactive
same,Activity,[8],inactive
CC(C)C[C@H](NC(=O)[C@H](Cc1ccccc1)NC(=O)[C@@H](N)Cc1ccc(O)cc1)C(=O)N[C@@H](Cc1ccccc1)C(=O)N[C@@H](CCCNC(=N)N)C(=O)N1CCC[C@H]1C(=O)N[C@@H](CCCNC(=N)N)C(=O)N[C@@H](CC(N)=O)C(N)=O,EC50,Neuromedin-U receptor 2 [9],3 nM
same,EC50,Neuromedin-U receptor 1 [10],9.5 nM
CC(C)C[C@H](NC(=O)CCc1ccccc1)C(=O)N[C@@H](CCc1ccccc1)C(=O)N[C@@H](CCCNC(=N)N)C(=O)N1CCC[C@H]1C(=O)N[C@@H](CCCNC(=N)N)C(=O)N[C@@H](CC(N)=O)C(N)=O (Hydrocinnamoyl-L[hPhe]RPRN-NH2),Activity,Neuromedin-U receptor 2 [7],inactive
same,Activity,[8],inactive
CC(C)C[C@H](NC(=O)CCc1ccccc1)C(=O)N[C@@H](Cc1ccccc1)C(=O)N[C@@H](CCCNC(=N)N)C(=O)N1CCC[C@H]1C(=O)N[C@@H](CCCNC(=N)N)C(=O)N[C@@H](CC(N)=O)C(N)=O (Hydrocinnamoyl-LFRPRN-NH2),Intrinsic activity,[11],71%
same,EC50,Neuromedin-U receptor 2 [12],8.4 nM
same,Selectivity ratio,Homo sapiens [1],0.9
same,Activity,Neuromedin-U receptor 2 [2],18 nM
same,Selectivity ratio,Homo sapiens [3],1.1
same,EC50,Neuromedin-U receptor 1 [13],9 nM
same,Intrinsic activity,Neuromedin-U receptor 2 [14],82%
same,Activity,Neuromedin-U receptor 2 [7],Active
same,Activity,[8],Active
same,Activity,[6],20 nM
CC(C)C[C@H](NC(=O)CCC1CCCCC1)C(=O)N[C@@H](CC(C)C)C(=O)N[C@@H](CN)C(=O)N1CCC[C@H]1C(=O)N[C@@H](CCCNC(=N)N)C(=O)N[C@@H](CC(N)=O)C(N)=O ({Propanoyl(3-cHex)}-LL[Dap]PRN-NH2),Activity,Neuromedin-U receptor 2 [15],70%
same,Selectivity ratio,Homo sapiens [1],< 0.0066
same,Activity,Neuromedin-U receptor 2 [2],6.6 nM
same,Selectivity ratio,Homo sapiens [3],> 152
same,Intrinsic activity,Neuromedin-U receptor 2 [14],98%
same,EC50,Neuromedin-U receptor 2 [5],6.4 nM
same,Activity,Neuromedin-U receptor 2 [16],88%
same,Activity,[6],> 1000 nM
H-YFLFAPRN-NH2,EC50,Neuromedin-U receptor 2 [9],156 nM
same,EC50,Neuromedin-U receptor 1 [10],2410 nM
CC(C)C[C@H](NC(=O)CCc1ccccc1)C(=O)N[C@@H](Cc1ccccc1)C(=O)N[C@@H](CCCNC(=N)N)C(=O)N1CCCC[C@H]1C(=O)N[C@@H](CCCNC(=N)N)C(=O)N[C@@H](CC(N)=O)C(N)=O (Hydrocinnamoyl-LFR[Pip]RN-NH2),Activity,Neuromedin-U receptor 2 [7],Active
same,Activity,[8],Active
N=C(N)NCCC[C@H](NC(=O)[C@@H]1CCCN1C(=O)[C@H](CCCNC(=N)N)NC(=O)[C@H](Cc1ccccc1)NC(=O)[C@H](Cc1ccc2ccccc2c1)NC(=O)CCc1cccnc1)C(=O)N[C@@H](CC(N)=O)C(N)=O ({Propanoyl(3-(3-pyridyl))}-[2Nal]FRPRN-NH2),Intrinsic activity,[11],79%
same,Activity,[17],84%
same,Selectivity ratio,Homo sapiens [1],49
same,Activity,Neuromedin-U receptor 2 [2],249 nM
same,Selectivity ratio,Homo sapiens [3],0.02
same,Activity,[18],63%
same,EC50,Neuromedin-U receptor 1 [13],2.2 nM
same,Activity,[8],Active
same,Activity,[6],5.1 nM
H-FLFRPRN-NH2,Activity,Neuromedin-U receptor 2 [7],Active
same,Activity,[8],Active
CC(C)C[C@H](NC(=O)CCc1ccccc1)C(=O)N[C@@H](Cc1ccccc1)C(=O)N[C@@H](CCCNC(=N)N)C(=O)N1CCC[C@H]1C(=O)N[C@@H](CCCNC(=N)N)C(=O)N[C@@H](C)C(N)=O (Hydrocinnamoyl-LFRPRA-NH2),Activity,Neuromedin-U receptor 2 [7],inactive
same,Activity,[8],inactive
CC(C)C[C@H](NC(=O)CCc1ccccc1)C(=O)N[C@@H](Cc1ccccc1)C(=O)N[C@@H](CCCNC(=N)N)C(=O)N1CCC[C@H]1C(=O)N[C@@H](CCCNC(=N)N)C(=O)N[C@@H](CCC(N)=O)C(N)=O (Hydrocinnamoyl-LFRPRQ-NH2),Activity,Neuromedin-U receptor 2 [7],inactive
same,Activity,[8],inactive
CC(C)C[C@H](NC(=O)CCc1ccccc1)C(=O)N[C@@H](Cc1ccccc1)C(=O)N[C@@H](CCCCNC(=N)N)C(=O)N1CCC[C@H]1C(=O)N[C@@H](CCCNC(=N)N)C(=O)N[C@@H](CC(N)=O)C(N)=O (Hydrocinnamoyl-LF[hArg]PRN-NH2),Activity,Neuromedin-U receptor 2 [7],Active
same,Activity,[8],Active

# — ChEMBL document CHEMBL3351814, “Discovery of selective hexapeptide agonists to human neuromedin U receptors types 1 and 2” (J Med Chem, 2014)
